# Screens (PubChem)
# CHOP inh: inhibitors of CHOP induction in ER stress response; inhibition, % at 10 µM; 220,000 tested, 3.8% active; CHO-K1 CHOP-promoter luciferase, tunicamycin-induced, 15-18 h;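 active means compounds that reduced the stress-induced luciferase reporter signal by more than about 70% of percent inhibition, limit read from the data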;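 further: 0% = tunicamycin plus vehicle and 100% = wells without tunicamycin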
# MPTP block: permeability transition pore inhibition. AID 602449. isolated mouse mitochondria, Ca2+ swelling absorbance, 30 min. 360,000 tested, 1.4% active. inhibition, % at 10 µM;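 active means inhibition of 50% or more, scaled per plate between neutral and stimulator controls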;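 further: 0% = DMSO wells given calcium and 100% = 1 mM EGTA wells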
# NR3A LBD binder: NR3A (human) ligand-binding domain modulation; NR3A LBD differential scanning fluorimetry, Tm shift; 0% = protein alone, 100% = glycine-bound protein; Tm shift relative to glycine control, % at 25 µM; 340,000 tested, 2.5% active;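 active means melting temperature shift of at least 10% of the positive control shift, at one fixed dose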
# aDG glyco up: increases alpha dystroglycan glycosylation; Pro5-aDG cells, alpha-DG glycosylation AlphaScreen (IIH6); 0% Pro5, 100% B10-LARGE cell signal; activation, % at 10 µM; AID 624168; 360,000 tested, 0.22% active;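 active means activation of at least 8% versus controls, or a plate z-score of at least 8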;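 further: Pro5 are CHO cells carrying HIG-tagged alpha-DG that lacks glycosylation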
# XBP1 UPR activ: adaptive UPR (XBP1) activation. CHO-XBP1 luciferase reporter, IRE1-XBP1 UPR activation, luminescence; percent of tunicamycin response, DMSO as zero. activation, % at 20 µM. 330,000 tested, 0.33% active;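 active means versus positive control, 20 µM dose yields 30% or more activation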;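 further: 100% = tunicamycin at 10 µg/mL and 0% = DMSO only wells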
#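 assay system = CHO-XBP1 luciferase reporter cells | amount = 1000 cells/well | buffer or medium = F12 plus 10% FBS | compound dosing = single point, 20 µM final compound, 1% DMSO | incubation = 16-18 h cell attachment at 37 °C, then 6 h compound exposure | detection = Steady-Glo luminescence read | controls = tunicamycin 10 µg/mL and vehicle-only wells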
# CHOP UPR activ: apoptotic UPR (CHOP) activation. activation, % at 10 µM. CHO-CHOP luciferase reporter, luminescence; percent of tunicamycin response over DMSO baseline. 330,000 tested, 0.34% active;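 active means at 10 µM dose, activation of 40% or more, normalized to positive control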;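 further: 100% = tunicamycin at 10 µg/mL and 0% = DMSO alone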
#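 Assay system: CHO cells with stable CHOP pathway luciferase reporter; Buffer or medium: F12 plus 10% serum; Times: 16-18 h cell attachment, then 6 h compound exposure, 37 °C; Signal: luciferase luminescence; Read-out basis: percent activation relative to tunicamycin control; Control set: tunicamycin high control, DMSO low control.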
# The depositor's hits bear a star; . = no result shown; ! = not confirmed by another sample. Most compounds without a hit are left out; they make up all but 5.6% or so of the library.
SMILES,CHOP inh,MPTP block,NR3A LBD binder,aDG glyco up,XBP1 UPR activ,CHOP UPR activ
CC(=O)N1c2ccccc2C(C)(c2ccccc2)CC1(C)C (centres undefined),35.8,0.2,0.9,0.0,-0.6,-0.3
COC(=O)c1ccc(Cn2nc(C(F)(F)F)cc2C)cc1,9.6,-1.0,16.7*,-0.2,2.4,2.7
Cn1c(=N)n(CC(=O)c2ccc(Cl)c(Cl)c2)c2ccccc21,.,-1.6,-1.1,7.4*,-1.9,1.7
COC(=O)C(NNc1ccccc1)(NC(=O)c1ccc(F)cc1)C(F)(F)F (centres undefined),25.1,1.8,2.8,-0.2,-1.0,-2.0
COc1ccc(-c2ccc3c(N)c(C(=O)c4cccc(OC)c4)sc3n2)cc1,35.8,1.9,17.4*,0.2,-0.3,0.9
CC1(Cc2ccc(C(F)(F)F)o2)C(=O)Nc2cc(-c3ccc(F)cc3F)ccc21 (centres undefined),.,2.8,.,0.5,.,.
c1ccc(-n2nnnc2NCCc2c[nH]c3ccccc23)cc1,12.3,1.7,12.0*,-0.1,0.9,-1.1
O=C(Nc1ccc(O)c(-c2nc3ccccc3s2)c1)C1=COCCO1,36.0,1.9,7.7,0.0,-1.0,3.2
O=C(Nc1cccc2ccccc12)c1ccc([N+](=O)[O-])o1,.,-0.5,0.3,0.8,-4.2,1.8
COCCCN(C(=O)CCOc1ccc(C)cc1)c1c(N)n(Cc2ccccc2)c(=O)[nH]c1=O,.,-0.3,-1.0,-0.1,2.0,-1.1
Cc1ccc(N2CCN(C(=O)c3cc(-c4ccc(F)cc4)[nH]c3C)CC2C)cc1 (centres undefined),.,-0.3,-2.7,0.1,-5.2,0.8
COc1ccc(C2CC(c3ccccc3)n3nnnc3N2)cc1 (centres undefined),8.1,-0.7,411.4*,0.3,0.1,0.8
COc1cccc(Nc2nc(-c3ccccc3)nc3ccccc23)c1,.,3.3,36.6*,0.1,0.4,2.8
Cc1cccc(NC(=O)CC2SC(=NC3CCCCC3)NC2=O)c1 (centres undefined),74.0*,-0.4,-6.6,-0.2,-4.6,2.4
Cc1ccc(NC2=CC(=O)C(=O)c3ccccc32)c(C)c1,.,4.8,-3.0,6.5*,2.7,35.4
CCc1nnc(NC(=O)c2ccc(Cl)c(S(=O)(=O)N3CCc4ccccc4C3)c2)s1,54.6,37.8,-2.2,-0.2,-1.6,-1.0
Cc1nn(-c2ccccc2)c2sc(C(=O)NNC(=O)COc3cccc4ccccc34)cc12,92.3*,0.8,8.7,0.2,2.7,-0.6
NC(=O)c1ccc2c(=O)n3c(-c4cc(Cl)c(N)c(Cl)c4)csc3nc2c1,87.5*,-1.8,-2.3,-0.3,0.8,-2.2
O=C1C(Cl)=C(N2CCCCC2)C(=O)N1Cc1ccccc1,95.7*,1.9,-4.1,0.0,-1.8,-0.8
Cn1cc(/C=N/NC(=O)c2cc3cc(Br)ccc3o2)c2ccccc21,-12.2,1.8,21.8*,-0.2,1.3,-0.4
CCn1c(SCC(=O)N(C)c2ccccc2)nc2c([nH]c3ccccc32)c1=O,.,2.4,0.2,-0.1,0.0,-1.7
CCc1ccc(C2NC(=S)NC3=C2C(=O)CC(C)(C)C3)cc1 (centres undefined),6.2,0.0,21.3*,0.1,-2.4,1.1
Cc1cccc(Nc2nc(N)nc(-c3oc4ccccc4c3C)n2)c1,12.0,2.0,3.9,-0.1,0.3,6.1
CC(C)CN(CC(C)C)CC(O)COc1ccccc1Br (centres undefined),84.7*,2.3,-2.6,0.0,-0.9,0.3
CCc1ccc(NS(=O)(=O)c2ccc3[nH]cc(C(=O)N4CCc5ccccc54)c(=O)c3c2)cc1,12.8,0.4,11.8*,0.4,-3.6,2.1
SMILES,CHOP inh,MPTP block,NR3A LBD binder,aDG glyco up,XBP1 UPR activ,CHOP UPR activ
O=C1[C@H](Cc2ccccc2)NCCCC[C@@H](c2ccc(Cl)cc2)N1Cc1ccc(Cl)cc1,.,2.8,-18.9,0.1,.,.
C=CCn1c(SCc2c(C)noc2C)nc2sc3c(c2c1=O)CCCC3,82.7*,3.6,-1.3,0.4,0.1,-0.5
Cc1cccc2c1NC(=O)C2(c1ccc(O)cc1)c1ccc(O)cc1,20.7,2.1,-4.1,0.7,-2.0,-3.3
COCCNC(=O)C1(C)CCCN(C(=O)c2cc(C)oc2C)C1 (centres undefined),.,2.3,.,-0.2,.,.
O=C(NCCN1CCCC1)c1ccc(Br)cc1,.,-0.9,1.4,0.0,-1.8,-0.1
CN(C)c1ccc(C(=O)Nc2ccc(S(=O)(=O)Nc3nccs3)cc2)cc1,.,0.5,-2.4,-0.3,-3.9,-0.4
CN1CCc2cccc3c2[C@H]1Cc1ccc(O)c(O)c1-3,21.2,-0.2,11.5*!,0.1,-2.1,-1.6
CSc1ccc(S(=O)(=O)NCc2ccc(Cl)cc2Cl)cc1,88.5*,6.9,-3.6,0.0,-2.3,0.0
CC(C)(C)C(=O)COC(=O)c1cccc(NC(=O)c2ccco2)c1,72.3*,1.4,4.4,0.7,2.7,3.8
Cc1ccc(Oc2ccc3c(c2)C(=O)N(c2ccc(S(=O)(=O)Nc4nccs4)cc2)C3=O)cc1,-15.3,4.1,1.4,0.1,-0.4,4.5
COc1ccccc1NC(=O)N(C)C[C@@H]1OCc2cnnn2CCCC(=O)N([C@H](C)CO)C[C@H]1C,.,-1.8,.,0.0,.,.
COc1cccc(NC(=O)c2ccccc2N2C(=O)C3C4C=CC(C4)C3C2=O)c1 (centres undefined),.,-1.2,0.5,0.0,-4.9,-0.5
COc1ccc(S(=O)(=O)N2CCN(c3nn(C)c(=O)n(C)c3=O)CC2)cc1,.,-0.8,-1.2,0.0,0.3,-2.0
Cc1cc(C)n(-c2ccc(C(=O)Nc3ccc(S(=O)(=O)NCc4ccco4)cc3)cc2)n1,.,-2.2,17.2*,5.2,1.9,2.3
CCOc1ccc(OCCC(=O)N(CC(C)C)c2c(N)n(Cc3ccccc3)c(=O)[nH]c2=O)cc1,.,1.8,3.0,-0.1,.,.
O=C(NNC(=O)c1cc(OCC(F)(F)F)ccc1OCC(F)(F)F)c1ccc(Cl)c(Cl)c1,81.6*,-4.4,-18.8,0.2,-1.1,0.5
Cc1nc2cc(-c3ccc(Cl)cc3)nn2c(C)c1CCC(=O)NC(C)c1ccc2c(c1)OCCO2 (centres undefined),79.3*,-0.4,-8.7,0.1,-6.5,-3.1
C[C@H]1CC[C@H]2C(=O)N3[C@H](c4cccc(N5CCCC5=O)c4)[C@@H](C)CC[C@H]3C(=O)N2[C@@H]1c1cccc(N2CCCC2=O)c1,9.4,.,.,.,-2.1,0.0
CC1(C(=O)NCC2CCCCC2)CCN1C(=O)Cc1ccc(-c2ccccc2)cc1 (centres undefined),.,1.7,.,1.8,.,.
CC(=O)NCC(=O)OCC(=O)Nc1ccc(C(C)=O)cc1,-4.2,1.2,13.1*,0.4,-1.9,0.5
CC(C)NC(=O)c1sc2nc(-c3cccs3)cc(-c3cccs3)c2c1N,19.1,.,-5.0,.,-1.6,0.8
CCc1nnc(SCC(=O)NC2CCCC2)nc1CC,74.4*,-0.1,-1.7,-0.1,-0.2,-2.3
